Test results reported in ChEMBL document CHEMBL3872225, “Synthesis, binding assays, cytotoxic activity and docking studies of benzimidazole and benzothiophene derivatives with selective affinity for the CB2 cannabinoid receptor” (Eur J Med Chem, 2016).

Legend:
Cannabinoid receptor 2 [1] = target: T1, Cannabinoid receptor 2 (Homo sapiens, UniProt P34972); experiment: Displacement of [3H]CP-55940 from human recombinant CB2 receptor expressed in HEK293 cell membranes at 1 uM incubated for 1.5 hrs relative to control
T1 sequence (P34972 whole entry): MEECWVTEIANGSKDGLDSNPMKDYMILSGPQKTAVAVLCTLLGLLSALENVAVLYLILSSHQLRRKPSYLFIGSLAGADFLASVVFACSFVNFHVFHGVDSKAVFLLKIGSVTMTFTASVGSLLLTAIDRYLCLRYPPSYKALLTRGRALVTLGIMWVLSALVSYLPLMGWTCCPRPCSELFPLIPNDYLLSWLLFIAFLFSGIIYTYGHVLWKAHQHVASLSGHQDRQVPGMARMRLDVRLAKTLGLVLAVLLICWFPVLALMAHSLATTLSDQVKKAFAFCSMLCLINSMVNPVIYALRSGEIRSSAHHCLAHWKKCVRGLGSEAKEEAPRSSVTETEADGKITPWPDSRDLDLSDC
Procedure, shortened: (§1)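 Single-point screen on HEK-293 membranes overexpressing human CB1 or CB2. […] Compounds displacing more than 50% at 1 μM went on to full curves.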

[2] = Cytotoxicity against human H1975-1 cells assessed as reduction in cell viability measured after 72 hrs by MTT assay; assay type: functional, cell-based
Procedure, shortened: (§2)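 Cells kept in RPMI 1640 with 5% FBS, penicillin/streptomycin, 37 °C, 5% CO2. Seeded at 10,000 cells/well, then exposed to compounds at 0.001–10 μM in 5% FBS-RPMI for 72 h at 37 °C. MTT added for 4 h, formazan dissolved overnight in 10% SDS/0.1 mM HCl, absorbance read at 570 nm. […] Etoposide as positive control.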

Cannabinoid receptor 1 = Cannabinoid receptor 1 (Homo sapiens, UniProt P21554); experiment: Displacement of [3H]CP-55940 from human recombinant CB1 receptor expressed in HEK293 cell membranes incubated for 1.5 hrs
Chain of Cannabinoid receptor 1 (P21554 whole entry): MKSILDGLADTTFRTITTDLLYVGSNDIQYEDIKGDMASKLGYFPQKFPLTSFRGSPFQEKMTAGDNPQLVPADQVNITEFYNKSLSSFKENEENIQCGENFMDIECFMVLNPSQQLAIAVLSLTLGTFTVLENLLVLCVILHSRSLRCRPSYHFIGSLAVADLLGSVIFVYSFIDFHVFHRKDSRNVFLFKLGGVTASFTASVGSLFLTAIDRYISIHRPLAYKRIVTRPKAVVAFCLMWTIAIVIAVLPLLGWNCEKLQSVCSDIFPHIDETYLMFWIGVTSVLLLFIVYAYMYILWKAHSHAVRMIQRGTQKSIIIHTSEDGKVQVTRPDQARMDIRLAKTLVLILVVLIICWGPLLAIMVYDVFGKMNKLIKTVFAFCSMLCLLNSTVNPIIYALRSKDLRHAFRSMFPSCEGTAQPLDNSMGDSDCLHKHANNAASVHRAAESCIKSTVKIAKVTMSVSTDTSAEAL
Procedure, shortened: (§3)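 Membranes from HEK-293 cells overexpressing human CB1 or CB2 incubated with increasing compound concentrations and 0.5 nM [3H]CP-55,940 at 30 °C for 1.5 h. […] Selectivity index is Ki CB1/Ki CB2.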

[3] = Cytotoxicity against resistant human HCT116 cells assessed as reduction in cell viability measured after 72 hrs by MTT assay; assay type: functional, cell-based; conditions: HCT-116, 72 h; procedure, shortened: as §2
Cannabinoid receptor 2 [4] = target: T1, Cannabinoid receptor 2; experiment: Displacement of [3H]CP-55940 from human recombinant CB2 receptor expressed in HEK293 cell membranes incubated for 1.5 hrs; procedure, shortened: as §3
[5] = target: Cannabinoid receptor 1 (CB1) (Homo sapiens, UniProt P21554); experiment: Displacement of [3H]CP-55940 from human recombinant CB1 receptor expressed in HEK293 cell membranes at 1 uM incubated for 1.5 hrs relative to control; conditions: probe [3H]CP-55940; procedure, shortened: as §1
Chain of Cannabinoid receptor 1 (CB1) (P21554 whole entry): as above

[6] = Cytotoxicity against human HL60 cells assessed as reduction in cell viability measured after 72 hrs by MTT assay; assay type: functional, cell-based; conditions: HL-60, 72 h; procedure, shortened: as §2
[7] = Cytotoxicity against African green monkey Vero cells assessed as reduction in cell viability measured after 72 hrs by MTT assay; assay type: toxicity, cell-based; conditions: Chlorocebus sabaeus (African green monkey); procedure, shortened: as §2
[8] = Cytotoxicity against human HeLa cells assessed as reduction in cell viability measured after 72 hrs by MTT assay; assay type: functional, cell-based; procedure, shortened: as §2
Homo sapiens = organism: Homo sapiens; experiment: Selectivity index, ratio of Ki for displacement of [3H]CP-55940 from human recombinant CB1 receptor to Ki for displacement of [3H]CP-55940 from human recombinant CB2 receptor; procedure, shortened: as §3

SMILES	inhibition (Cannabinoid receptor 2 [1])	IC50 [2]	IC50 (Cannabinoid receptor 1)	Ki (Cannabinoid receptor 1)	IC50 [3]	IC50 (Cannabinoid receptor 2 [4])	Ki (Cannabinoid receptor 2 [4])	inhibition at 1.5 h, 1 µM [5]	IC50 [6]	IC50 at 72 h [7]	IC50 [8]	Ratio Ki (Homo sapiens)
COc1ccc(C(=O)n2c(C)nc3ccccc32)cc1	> 50%	> 10 µM	> 10 µM	> 10 µM	0.01 µM	> 10 µM	> 10 µM	> 50%	0.057 µM	1.23 µM	> 10 µM	
COc1ccc(C(=O)n2c(CC(C)C)nc3ccccc32)cc1	> 50%	> 10 µM	> 10 µM	> 10 µM	3.56 µM	> 10 µM	> 10 µM	> 50%	0.034 µM	> 10 µM	> 10 µM	
COc1ccc(C(=O)c2c(CC(C)C)sc3ccccc23)cc1	> 50%	> 10 µM	7.6 µM	4.6 µM	> 10 µM	0.7 µM	0.1 µM	> 50%	0.066 µM	> 10 µM	> 10 µM	46
CC(C)(C)c1nc2ccccc2n1C(=O)c1cccc2ccccc12	> 50%	> 10 µM	> 10 µM	> 10 µM	> 10 µM	0.3 µM	0.08 µM	> 50%	0.13 µM	> 10 µM	> 10 µM	> 125
COc1ccc(C(=O)n2c(C3CCC3)nc3ccccc32)cc1	> 50%	> 10 µM	> 10 µM	> 10 µM	> 10 µM	3.6 µM	0.9 µM	> 50%	0.047 µM	> 10 µM	> 10 µM	> 11
CCc1sc2ccccc2c1C(=O)c1cccc2ccccc12	> 50%	> 10 µM	8.4 µM	5.1 µM	> 10 µM	2.9 µM	0.7 µM	> 50%	0.099 µM	> 10 µM	> 10 µM	7.28
COc1ccc(C(=O)c2c(-c3ccc(OC)cc3)sc3ccccc23)cc1	> 50%	> 10 µM	1.1 µM	0.7 µM	> 10 µM	0.4 µM	0.1 µM	> 50%	0.076 µM	> 10 µM	> 10 µM	7
COc1ccc(C(=O)n2c(C(C)(C)C)nc3ccccc32)cc1	> 50%	> 10 µM	> 10 µM	> 10 µM	0.02 µM	2.4 µM	0.6 µM	> 50%	0.055 µM	> 10 µM	> 10 µM	> 16.7
O=C(c1cccc2ccccc12)n1c(C2CCCCC2)nc2ccccc21	> 50%	> 10 µM	4.9 µM	2.9 µM	3.02 µM	1.7 µM	0.4 µM	> 50%	0.22 µM	> 10 µM	> 10 µM	7.25
COc1ccc(Cn2c(-c3ccc(OC)cc3)nc3ccccc32)cc1	> 50%	> 10 µM	> 10 µM	> 10 µM	1.75 µM	2.7 µM	0.7 µM	> 50%	0.057 µM	> 10 µM	3.06 µM	> 14
CCCCCc1sc2ccccc2c1C(=O)c1cccc2ccccc12	> 50%	> 10 µM	0.8 µM	0.5 µM	> 10 µM	1.3 µM	0.3 µM	> 50%	0.17 µM	> 10 µM	> 10 µM	1.7
COc1ccc(-c2sc3ccccc3c2C(=O)c2cccc3ccccc23)cc1	> 50%	> 10 µM	8.4 µM	5.1 µM	> 10 µM	1.4 µM	0.3 µM	> 50%	0.071 µM	> 10 µM	> 10 µM	17
CCCc1sc2ccccc2c1C(=O)c1ccc(OC)cc1	> 50%	> 10 µM	> 10 µM	> 10 µM	> 10 µM	1.2 µM	0.3 µM	> 50%	0.08 µM	> 10 µM	> 10 µM	> 33
CCc1sc2ccccc2c1C(=O)c1ccc(OC)cc1	> 50%	> 10 µM	> 10 µM	> 10 µM	> 10 µM	6.6 µM	1.6 µM	> 50%	0.046 µM	> 10 µM	> 10 µM	> 6.2
CCCCc1nc2ccccc2n1C(=O)c1ccc(OC)cc1	> 50%	> 10 µM	> 10 µM	> 10 µM	> 10 µM	6.3 µM	1.6 µM	> 50%	0.061 µM	0.17 µM	> 10 µM	> 6.25
CC(C)Cc1nc2ccccc2n1C(=O)c1cccc2ccccc12	> 50%	> 10 µM	> 10 µM	> 10 µM	2.17 µM	0.5 µM	0.1 µM	> 50%	0.094 µM	> 10 µM	> 10 µM	> 100
CCCc1nc2ccccc2n1C(=O)c1cccc2ccccc12	> 50%	> 10 µM	> 10 µM	> 10 µM	2.4 µM	> 10 µM	> 10 µM	> 50%	0.1 µM	> 10 µM	> 10 µM	
COc1cc([C@@H]2c3cc4c(cc3[C@@H](O[C@@H]3O[C@@H]5CO[C@@H](C)O[C@H]5[C@H](O)[C@H]3O)[C@H]3COC(=O)[C@H]23)OCO4)cc(OC)c1O [ETOPOSIDE]		9.5 µM			2.8 µM				2.1 µM	1.5 µM	8.2 µM	
Cc1nc2ccccc2n1C(=O)c1cccc2ccccc12	> 50%	> 10 µM	> 10 µM	> 10 µM	> 10 µM	> 10 µM	> 10 µM	> 50%	0.093 µM	> 10 µM	> 10 µM	
Cc1c(C(=O)c2cccc3ccccc23)c2cccc3c2n1[C@H](CN1CCOCC1)CO3 [WIN-552122]		3.8 µM			0.92 µM				0.007 µM	0.31 µM	0.98 µM	
